# Bioassay records (PubChem)
# CHRM5 PAM: CHRM5 positive allosteric modulation; P08912; CHO-K1 hM5, Fluo-8 calcium, ACh EC20 PAM; 0% = ACh EC20, 100% = ACh EC100; activation, % at 3 µM; actives 0.3% (n = 360,000); AID 624038;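 active = activation above the run cutoff, the mean activation of all test compounds plus 3 SD, cut at about 18% in these data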
# Target sequence (P08912 whole entry, looked up): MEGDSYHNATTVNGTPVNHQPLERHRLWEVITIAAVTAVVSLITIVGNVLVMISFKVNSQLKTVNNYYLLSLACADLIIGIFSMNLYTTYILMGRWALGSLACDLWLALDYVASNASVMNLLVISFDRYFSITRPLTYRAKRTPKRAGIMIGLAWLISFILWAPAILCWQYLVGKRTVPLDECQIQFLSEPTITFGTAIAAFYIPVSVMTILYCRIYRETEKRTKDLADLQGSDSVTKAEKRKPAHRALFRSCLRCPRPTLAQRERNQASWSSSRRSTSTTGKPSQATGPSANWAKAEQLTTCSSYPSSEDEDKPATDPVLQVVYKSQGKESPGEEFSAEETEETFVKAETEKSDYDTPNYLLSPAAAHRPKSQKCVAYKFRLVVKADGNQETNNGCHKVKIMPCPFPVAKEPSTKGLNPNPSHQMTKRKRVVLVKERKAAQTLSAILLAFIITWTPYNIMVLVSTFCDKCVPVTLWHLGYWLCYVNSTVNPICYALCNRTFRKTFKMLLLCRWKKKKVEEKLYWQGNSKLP
#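 System: CHO-K1 hM5 cells. Reagent: acetylcholine, EC20 level. Compound dosing: single dose, 3 µM nominal final test concentration. Timing: Post-acetylcholine fluorescence recording 140 s. Detection: Fluo-8 calcium fluorescence. Read-out: % activation, ACh-normalized. Benchmarks: ACh EC20 and EC100 wells. Repeats: singlicate, one well per test compound.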
# M4 antag: blocks acetylcholine activation of human M4 receptor | P08173 | inhibition, % at 3 µM | AID 624125 | CHO-hM4 cells, ACh EC80, Fluo-8 calcium fluorescence | actives 0.73% (n = 360,000);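 active = inhibition above its plate's cutoff, the mean inhibition of sample wells plus 3 SD, cut at about 27% in these data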;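 also: 0% = acetylcholine EC80 with DMSO and 100% = DMSO without agonist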
# M5 ag: CHRM5 agonism in calcium assay. CHO-K1 hM5 cells, Fluo-8 calcium fluorescence; 0% DMSO wells, 100% maximal acetylcholine response. actives 0.19% (n = 360,000). activation, % at 3 µM;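 active = activation above the run's mean over test compounds plus 3 SD, cut at about 23% in these data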;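 also: signal is peak over basal fluorescence ratio across the kinetic read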
# M4 PAM: potentiates acetylcholine response at human M4 receptor. AID 624126. activation, % at 3 µM. P08173. actives 0.4% (n = 360,000). CHO-K1 hM4/Gqi5, Fluo-8 calcium fluorescence, ACh EC20; 0% = ACh EC20, 100% = maximal ACh;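 active = activation above its plate's cutoff, the mean activation of sample wells plus 3 SD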
# CHRM5 antagonist: blocks acetylcholine activation of human M5 receptor; P08912; CHO-hM5 cells, Fluo-8 calcium fluorescence, ACh EC80; inhibition, % at 3 µM; actives 0.59% (n = 360,000); AID 624040;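 active = inhibition above a per-plate cutoff, the mean of that plate's test compounds plus 3 SD, cut at about 27% in these data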;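 also: 0% = acetylcholine EC80 with DMSO and 100% = DMSO without agonist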
# CHRM4 agonist: agonists of human muscarinic M4 receptor (CHRM4) | P08173 | CHO-K1 hM4/Gqi5, Fluo-8 calcium fluorescence; vehicle 0%, full acetylcholine response 100% | activation, % at 3 µM | actives 0.14% (n = 360,000) | AID 624127;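 active = activation above the run mean over all test wells plus 3 SD, cut at about 32% in these data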;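 also: peak over basal fluorescence ratio per well then scaled between controls; 0% = DMSO wells and 100% = acetylcholine at EC100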
# Starred values were filed as active, the others as inactive. Compounds with a hit are over-represented: about 1.8% of the library has one in this group of screens.
SMILES,CHRM5 PAM,M4 antag,M5 ag,M4 PAM,CHRM5 antagonist,CHRM4 agonist
O=C(c1cc(F)ccc1F)C1CCCN(CCCc2ccccc2)C1 (configuration not stated),-17.1,31.6*,-9.4,-16.8,11.5,-0.2
CC(Cc1ccccc1Sc1ccccc1O)N(C)C (configuration not stated),-21.5,81.7*,-2.9,-25.3,99.5*,8.9
C/C(Cl)=C/CC1(CN2CCCC2=O)C(=O)NC(=O)NC1=O,2.3,2.5,-1.2,7.7,-3.2,0.0
COC(=O)C1=C(c2ccc(Cl)c(C(F)(F)F)c2)C[C@@H]2CC[C@H]1N2C(=O)NCCOc1ccccc1Cl,-1.1,-2.3,3.2,-3.9,-4.0,1.3
O=C1NCN(c2ccccc2)C12CCN(C(c1ccnc3ccccc13)c1nnnn1-c1ccc3c(c1)OCCO3)CC2 (configuration not stated),-13.6,11.9,2.1,-11.6,11.1,18.3
O=C(Nc1ccc(C(F)(F)F)cc1)OC1CN2CCC1CC2 (configuration not stated),-7.4,-5.2,-16.0,-20.4,5.9,4.3
COc1ccc(CCNC(=O)c2c(N)n(CCN3CCOCC3)c3nc4ccccc4nc23)cc1OC,-14.5,17.8,0.2,-21.2,34.5*,17.1
Cc1ccccc1-c1ccc2c(c1)C1c3c(-c4ccccc4)nnn3-c3ccccc3C(=O)N1CC2 (configuration not stated),-2.1,-17.4,2.3,13.9,4.2,3.2
O=C1CC(N2CCC(n3c(=O)[nH]c4ccccc43)CC2)C(=O)N1Cc1ccccc1 (configuration not stated),-7.2,6.7,3.8,5.2,-6.4,9.3
CCOc1ccc(C(=O)OC2CC3CCC(C2)N3C)cc1 (configuration not stated),-21.3,3.7,-10.6,-0.9,12.1,0.8
CC[N+]12CCC(CC1)C(C(O)(c1ccccc1)c1ccccc1)C2 (configuration not stated),-32.3,71.9*,-17.8,-44.4,85.9*,0.3
O=[N+]([O-])c1cc(-n2cnnn2)c(O)c([N+](=O)[O-])c1,9.9,3.0,0.6,30.1*,4.2,1.4
COc1cccc(-n2c(C)nc3ccccc3c2=O)c1,-5.4,-7.0,0.1,27.4*,-3.0,0.5
CCC1([N+](=O)[O-])COP(=O)(NCc2cccnc2)OC1 (configuration not stated),-10.3,-6.6,-0.5,0.7,11.9,0.4
CCOC(=O)[C@]12Cc3cc(Cl)ccc3[C@H]1N(C1CCCCC1)C(=O)c1cc(OC)ccc12,5.8,77.2*,51.1*,-9.1,17.6,1.2
CC(C)C[C@H]1COc2cc(N3CCN(C)CC3)ccc2S(=O)(=O)N1,-4.9,-4.0,-1.9,9.3,1.1,1.6
CC(C)N(C(=O)CCl)c1ccccc1,-13.6,4.5,-0.8,-7.5,9.1,0.2
CC(=O)Nc1ccc(OC(=O)N2CCCCC2)cc1,0.9,-0.6,-2.4,7.5,-3.6,0.1
C[C@]12CC[C@H](O)CC1C(=O)CC1C2CC[C@@]2(C)C1CC[C@@H]2O (some centres not stated),-3.1,-11.8,-5.4,3.6,-2.8,1.8
O=C(O)C1C2c3ccccc3C(O)C1(C(=O)O)c1ccccc12 (configuration not stated),12.5,2.0,-3.1,4.2,-0.7,0.5
COc1ccc(C(c2nnnn2-c2ccc3c(c2)OCCO3)N2CCC3(CC2)C(=O)NCN3c2ccccc2)cc1 (configuration not stated),-6.2,1.1,2.1,-0.4,9.4,6.0
C[C@]12CC[C@H](O)C[C@H]1CC[C@@H]1[C@@H]2CC[C@]2(C)C(=O)CC[C@@H]12,-0.9,-5.3,1.8,2.2,6.3,8.3
CC12C=CC(=O)CC1CCC1C2CCC2(C)C(O)C(O)CC12 (configuration not stated),-24.1,18.9,4.5,-8.0,34.6*,18.8
COc1cc(/C=C/[N+](=O)[O-])ccc1O,10.7,15.9,10.2,3.3,-7.9,1.5
CN1CN(c2ccccc2)C2(CCN(CCCSc3ccccc3NC(=O)/C=C/c3ccccc3)CC2)C1=O,-46.4,58.8*,67.8*,-13.0,36.9*,109.9*
SMILES,CHRM5 PAM,M4 antag,M5 ag,M4 PAM,CHRM5 antagonist,CHRM4 agonist
CC(C)(C)c1cc(OC(=O)Cc2ccccc2)ccc1O,18.5*,-2.5,0.3,-3.9,-4.8,-0.8
CCN1/C(=C\C=C\C2=[N+](CC)c3ccccc3C2(C)C)C(C)(C)c2ccccc21,-51.9,91.7*,301.7*,-20.5,93.7*,251.6*
CN1CCC(OC(=O)C2c3ccccc3Oc3ccccc32)CC1,-42.5,98.8*,-11.9,-20.1,98.8*,2.6
O=C1NC(=O)C(C2CCCCCC2)C(=O)N1,5.0,-18.4,3.0,12.1,0.7,1.3
C=C1N2CCC(CC2)C1(O)c1ccc(C)c(C)c1 (configuration not stated),-55.1,4.5,-13.4,-6.5,33.4*,0.8
CC(=O)OC(C)(C)/C=C/C(=O)C(C)(O)C1C(O)CC2(C)C3CC=C4C(CC(O)C(=O)C4(C)C)C3(C)C(=O)CC12C (configuration not stated),5.3,-7.7,2.5,16.2*,-2.5,0.6
Cc1ccccc1NC(=O)N1Cc2ccccc2-n2nncc2C1,0.6,-4.8,0.6,-0.4,6.7,0.5
CN(C)c1ccc(/C=C/[N+](=O)[O-])cc1,-7.7,10.8,34.8*,1.1,54.9*,10.1
CC[N+](CC)(CC)CCCOC(=O)C(O)(c1ccccc1)C1CCCCC1 (configuration not stated),-21.8,98.6*,-6.6,-21.5,99.1*,-0.3
O=C1NC(=O)C(Cc2ccccc2)(Cc2ccccc2)C(=O)N1,-3.4,-2.8,1.7,0.8,2.6,2.2
O=C(c1ccc(Cl)cc1)C1CCCN(Cc2cccc3cnccc23)C1 (configuration not stated),-36.2,47.7*,-16.4,-44.5,47.6*,6.2
Nc1ccc2ccc3cccc[n+]3c2c1,-3.3,19.4,27.3*,-9.5,-2.5,22.2
COC(=O)C1=C(c2cccc(OCc3ccccc3)c2)C[C@@H]2CC[C@H]1N2C(=O)NCc1ccc(F)cc1,-30.8,15.7,-12.8,-13.2,27.2*,2.1
C#CCN(C)[C@H](C)Cc1ccccc1,-3.8,-6.6,-0.1,-4.1,-0.7,0.5
O=C(Cc1ccccc1)N1CCN(Cc2cccc(Cl)c2)CC1,-0.5,4.8,1.0,4.2,3.8,-0.1
C[N+]12CCC(CC1)C(C(O)(c1cccc(Cl)c1)c1cccc(Cl)c1)C2 (configuration not stated),-29.7,87.3*,-20.0,-14.7,73.9*,0.3
